# According to ChEMBL document CHEMBL1121573, “2-(Aminomethyl)phenols, a new class of saluretic agents. 1. Effects of nuclear substitution” (J Med Chem, 1980):
# Legend:
# Canis familiaris [1] = assay: Compound administered intravenously was evaluated for salidiuretic activity measured as sodium ion excretion in Dog; Value ranges from 600-799; assay type: ADME, organism-based, Canis lupus familiaris, Urine; conditions: in vivo, iv
# Method in brief: (§1)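 Conditioned female mongrel dogs, postabsorptive, water-loaded (500 mL po) 1 h before sodium pentobarbital anesthesia (30 mg/kg iv). Bladder catheter; creatinine 4 g sc; phosphate–mannitol buffer pH 7.4 infused (3.0 mL/min) throughout. […] Urine Na+ measured; response scored 0–6.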
# Canis familiaris [2] = assay: Compound administered intravenously was evaluated for salidiuretic activity measured as sodium ion excretion in Dog; Value ranges from 100-249; assay type: ADME, organism-based, Canis lupus familiaris, Urine; conditions: in vivo, iv; method in brief: as §1
# [3] = Compound administered orally at a dose of 5 mg/kg was evaluated for salidiuretic activity measured as sodium ion excretion in Rat; assay type: organism-based; set-up: dose 5 mg/kg; conditions: Urine
# Method in brief: (§2)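 Female Charles-River rats (150–170 g), overnight on sugar diet with water ad libitum. Compound dissolved in DMF, diluted with water containing Tween 80 (final 4% DMF), given po in 5.0 mL; concurrent vehicle placebo. Three rats per metabolism cage; 0–5 h urine analysed for Na+, K+, Cl-. Values: mequiv × 100 per cage, geometric means of three cages per dose; scored 0–6 by Na+.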
# Rattus norvegicus [4] = assay: Evaluated for salidiuretic activity measured as sodium ion excretion in Rat, administered orally at a dose of 50 mg/kg; assay type: functional, Urine; set-up: unit not given beside the values; conditions: route oral; method in brief: as §2
# Rattus norvegicus [5] = assay: Compound administered orally at a dose of 1 mg/kg was evaluated for salidiuretic activity measured as sodium ion excretion in Rat; conditions: in vivo, po
# Canis familiaris [6] = assay: Compound administered intravenously at a dose of 5 mg/kg was evaluated for salidiuretic activity measured as sodium ion excretion in Dog; Value ranges from 600-799; assay type: ADME, organism-based, Canis lupus familiaris, Urine; set-up: dose 5 mg/kg, route intravenous; unit not given beside the values; conditions: in vivo, iv; method in brief: as §1
# [7] = Evaluated for salidiuretic activity measured as sodium ion excretion in Rat, administered orally at a dose of 16.5 mg/kg; assay type: organism-based; set-up: dose 16.5 mg/kg; conditions: Urine; method in brief: as §2
# Canis familiaris [8] = assay: Compound administered intravenously was evaluated for salidiuretic activity measured as sodium ion excretion in Dog; Value ranges from 400-599; assay type: ADME, organism-based, Canis lupus familiaris, Urine; conditions: in vivo, iv; method in brief: as §1
# Rattus norvegicus [9] = assay: Compound administered orally at a dose of 81 mg/kg was evaluated for salidiuretic activity measured as sodium ion excretion in Rat; assay type: ADME, organism-based, Urine; set-up: dose 81 mg/kg, route oral; unit not given beside the values; conditions: in vivo, po; method in brief: as §2
# Canis familiaris [10] = assay: Compound administered intravenously at a dose of 5 mg/kg was evaluated for salidiuretic activity measured as sodium ion excretion in Dog; Value ranges from 400-599; assay type: ADME, organism-based, Canis lupus familiaris, Urine; set-up: dose 5 mg/kg, route intravenous; conditions: in vivo, iv; method in brief: as §1
# Canis familiaris [11] = assay: Compound administered intravenously was evaluated for salidiuretic activity measured as sodium ion excretion in Dog; assay type: ADME, organism-based, Canis lupus familiaris, Urine; set-up: unit not given beside the values; conditions: in vivo, iv; method in brief: as §1
# Canis familiaris [12] = assay: Compound administered intravenously at a dose of 5 mg/kg was evaluated for salidiuretic activity measured as sodium ion excretion in Dog; Value ranges from 0-99; assay type: ADME, organism-based, Canis lupus familiaris, Urine; set-up: dose 5 mg/kg, route intravenous; conditions: in vivo, iv; method in brief: as §1
# Canis familiaris [13] = assay: Compound administered intravenously at a dose of 5 mg/kg was evaluated for salidiuretic activity measured as sodium ion excretion in Dog; Value ranges from 600- 799; assay type: ADME, organism-based, Canis lupus familiaris, Urine; set-up: dose 5 mg/kg, route intravenous; conditions: in vivo, iv; method in brief: as §1
Diuretic activity (Rattus norvegicus [9]),SMILES,Diuretic activity [3],Diuretic activity (Rattus norvegicus [4]),Diuretic activity [7],other results
2.9,Cc1c(Cl)cc(I)c(O)c1CN.Cl,0.5,2.4,1.4,Diuretic activity (Canis familiaris [6]): 600
2.9,Cc1cc(Cl)c(O)c(CN)c1C.Cl,0.5,2.4,1.4,Diuretic activity (Canis familiaris [10]): 400

# The next lines start with the compound.
SMILES,Diuretic activity (Rattus norvegicus [9]),Diuretic activity [3],Diuretic activity (Rattus norvegicus [4]),Diuretic activity [7],other results
Cc1c(C)c(Cl)c(O)c(CN)c1C.Cl,,,,,Diuretic activity (Canis familiaris [1]): 600
Cc1c(Cl)cc(C(C)C)c(O)c1CN.Cl,,,,,Diuretic activity (Canis familiaris [2]): 100
CC(C)c1cc(I)c(O)c(CN)c1.Cl,,2.6,3.6,3.3,Diuretic activity (Rattus norvegicus [5]): 0.7; Diuretic activity (Canis familiaris [6]): 600
Cc1c(C)c(Cl)c(C)c(CN)c1O.Cl,,,,,Diuretic activity (Canis familiaris [1]): 600
CC1(c2cc(I)c(O)c(CN)c2)CCCC1.Cl,,,,,Diuretic activity (Canis familiaris [8]): 400
CCc1ccc(O)c(CN)c1.Cl,1.5,0.3,1.2,0.5,Diuretic activity (Canis familiaris [2]): 100
CCSc1cc(C(C)(C)C)cc(CN)c1O.Cl,1.5,0.3,1.2,0.5,Diuretic activity (Canis familiaris [10]): 400
Cc1c(Cl)c(C)c(CN)c(O)c1Br.Cl,,,,,Diuretic activity (Canis familiaris [11]): > 900
Cl.NCc1c(O)cc(Cl)c(Cl)c1Cl,,1.4,3.3,2.7,Diuretic activity (Canis familiaris [10]): 400
CCOc1c(Cl)c(O)c(CN)c(OCC)c1Cl.Cl,2.9,0.5,2.4,1.4,Diuretic activity (Canis familiaris [12]): 0
Cc1cc(C(C)(C)C)cc(CN)c1O.Cl,,,,,Diuretic activity (Canis familiaris [1]): 600
CCCc1cc(I)c(O)c(CN)c1.Cl,2.4,0.4,1.8,0.6,Diuretic activity (Canis familiaris [13]): 600
CCCC(=O)c1cc(C)c(O)c(CN)c1.Cl,,,,,Diuretic activity (Canis familiaris [2]): 100
CCC(C)(C)c1cc(Cl)c(O)c(CN)c1.Cl,2.9,0.5,2.4,1.4,Diuretic activity (Canis familiaris [6]): 600
C=CCc1cc(CN)c(O)c(OC)c1.Cl,2.9,0.5,2.4,1.4,Diuretic activity (Canis familiaris [6]): 600
